A word on the pEC50: it is −log10 of the EC50, conventionally taken in molar units.

Molecules are shown by their SMILES. pEC50: −log10 of the molar value. Activity calls are given as the source filed them. The calls are words filed in the database; no cut-off is given here. Where only a bound is given, the exact number is not on record here.

For series [1], the system named is L929. Briefly: Cytotoxicity against mouse L929 cells assessed as reduction in cell viability. Format: cell-based.
The nature of series [2]: Drug metabolism in rat liver microsomes assessed as UGT-mediated metabolism by measuring compound remaining at 5 uM incubated for 30 mins in presence of UDPGA by UPLC-MS analysis. Format: ADME. The following applies: read-out: Stability. The procedure, abridged:
(§1)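 Compound incubated with male mouse, rat, dog or pooled human S9 fractions, with NADPH (phase I) or […], sampled at 0, 15, 30 and 60 min. Read-out is percent parent remaining. Two independent experiments of two biological replicates; diclofenac and fluconazole used as assay controls.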
(In general: Liver microsomes are vesicles of endoplasmic reticulum, rich in cytochrome P450 enzymes.)

In series [3] the test system is Trypanosoma cruzi. The experiment in a line: Antitrypanosomal activity against Trypanosoma cruzi Y amastigotes infected in Swiss mouse primary cardiac cells incubated for 168 hrs with media replenishment for every 48 hrs followed by compound washout and measured after 168 hrs by light microscopic method. Format: functional, organism-based. The procedure, abridged: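 Cardiac cells plated 24 h, then infected 24 h at 37 °C with Y-strain bloodstream trypomastigotes (parasite:host 10:1) and washed. Serial dilutions (up to 5 µM) for 168 h at 37 °C, drug medium renewed every 48 h. PBS rinse, 168 h drug-free. Giemsa-stained; infected cells and parasites per cell scored in 200 cells. EC50 from infection-index inhibition; two experiments, duplicate.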

The target of series [4] is Cytochrome P450 (Homo sapiens, UniProt P04798+P05177+P05181+P08684+P10632+P10635+P11509+P11712+P13584+P20813+P20815+P20853+P24462+P24903+P33260+P33261+P51589+P78329+P98187+Q02928+Q08477+Q16678+Q16696+Q5TCH4+Q6VVX0+Q7Z449+Q8TAV3+Q96SQ9+Q9HB55). Briefly: Drug metabolism in human liver S9 fraction assessed as CYP450-mediated metabolism by measuring parent compound remaining at 5 uM incubated for 30 mins in presence of NADPH by UPLC-MS analysis. Format: ADME, subcellular. The conditions noted are these: read-out: Stability. The essentials: as §1

Series [5] can be described thus: Drug metabolism in rat liver microsomes assessed as UGT-mediated metabolism by measuring compound remaining at 5 uM measured immediately in presence of UDPGA by UPLC-MS analysis. The following applies: read-out: Stability. Format: ADME. The procedure, abridged:
as §1

In series [6] the target is UDP-glucuronosyltransferases (UGTs) (Homo sapiens, UniProt O60656+O75310+O75795+P06133+P0DTE4+P0DTE5+P16662+P19224+P22309+P22310+P35503+P35504+P36537+P54855+Q6UWM9+Q9BY64+Q9HAW7+Q9HAW8+Q9HAW9). Briefly: Drug metabolism in human liver S9 fraction assessed as UGT-mediated metabolism by measuring compound remaining at 5 uM incubated for 15 mins in presence of UDPGA by UPLC-MS analysis. Format: ADME, subcellular. The following applies: read-out: Stability. The procedure, abridged:
as §1

In series [7] the test system is Trypanosoma cruzi. The experiment in a line: In vivo antitrypanosomal activity against Trypanosoma cruzi Y trypomastigotes infected in Swiss mouse assessed as reduction in parasitemia at 25 mg/kg, po administered twice daily via gavage for 5 days starting from 5 days post-infection in presence of cyclophosphamide by light microscopic method. Format: functional, organism-based. The essentials: (§2)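 Infected mice were dosed orally at 25 mg/kg b.i.d. from 5 dpi, either for 5 days or for 15 days (3 × 5 days, 2 days apart). Mice with negative parasitemia up to 30 days post-treatment then received cyclophosphamide i.p. at 50 mg/kg/day. This was given in three cycles of 4 days, each followed by 3 drug-free days. Tail-vein blood parasitemia was then read by light microscopy.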

Series [8] in a line: Toxicity in Swiss Webster mouse infected with Trypanosoma cruzi Y trypomastigotes assessed as body weight loss at 25 mg/kg, po administered twice daily via gavage for 5 days starting from 5 days post-infection and measured daily up to 40 days post-infection. Format: organism-based. The following applies: in vivo. The essentials: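 Male Swiss Webster mice were infected i.p. with 10⁴ Y-strain trypomastigotes and treated by oral gavage for 5 days from 5 dpi. Regimens were 25 mg/kg b.i.d. (10% EtOH/citrate vehicle) or benznidazole 100 mg/kg s.i.d. Body weight and visual clinical signs were monitored, with daily mortality checks up to 40 dpi. There were six mice per group.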

For series [9], the system named is Trypanosoma cruzi. Briefly: In vivo antitrypanosomal activity against Trypanosoma cruzi Y trypomastigotes infected in Swiss mouse assessed as reduction in parasitemia at 25 mg/kg, po administered twice daily for 5 days with 2 days interval for 3 cycles and measured up to 30 days post-infection by light microscopy. Format: functional, organism-based. The procedure, abridged:
(§3)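 Male Swiss Webster mice infected i.p. with 10⁴ Y-strain bloodstream trypomastigotes; six per group. Oral gavage from 5 dpi for 15 days (three 5-day rounds, 2 days off): test compound 25 mg/kg b.i.d., benznidazole 100 mg/kg s.i.d. Parasites counted in 5 μL tail blood to 30 dpi; mortality followed to 53 dpi.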

A short description of series [10]: Drug metabolism in rat liver microsomes assessed as CYP450-mediated metabolism by measuring parent compound remaining at 5 uM incubated for 60 mins in presence of NADPH by UPLC-MS analysis. The following applies: read-out: Stability. Format: ADME. The essentials:
as §1

A short description of series [11]: Drug metabolism in rat liver microsomes assessed as CYP450-mediated metabolism by measuring parent compound remaining at 5 uM incubated for 15 mins in presence of NADPH by UPLC-MS analysis. Format: ADME. The following applies: read-out: Stability. The essentials: as §1
Series [12] in a line: Drug metabolism in dog liver microsomes assessed as UGT-mediated metabolism by measuring compound remaining at 5 uM measured immediately in presence of UDPGA by UPLC-MS analysis. Format: ADME, Canis lupus familiaris. The following applies: read-out: Stability. The essentials:
as §1

Series [13] is described as follows: Drug metabolism in dog liver microsomes assessed as UGT-mediated metabolism by measuring compound remaining at 5 uM incubated for 15 mins in presence of UDPGA by UPLC-MS analysis. The following applies: read-out: Stability. Format: ADME, Canis lupus familiaris. The procedure, abridged:
as §1

The subject of series [14] is Trypanosoma cruzi. Briefly: In vivo antitrypanosomal activity against Trypanosoma cruzi Y trypomastigotes infected in Swiss mouse assessed as reduction in parasitemia at 25 mg/kg, po administered twice daily for 5 days with 2 days interval for 3 cycles in presence of cyclophosphamide by light microscopy. Format: functional, organism-based. The essentials: as §2
Series [15] can be described thus: Drug metabolism in mouse liver microsomes assessed as CYP450-mediated metabolism by measuring parent compound remaining at 5 uM measured immediately in presence of NADPH by UPLC-MS analysis. Format: ADME. The conditions noted are these: read-out: Stability. The essentials:
as §1

The nature of series [16]: Toxicity in Swiss Webster mouse infected with Trypanosoma cruzi Y trypomastigotes assessed as body weight loss at 25 mg/kg, po administered twice daily for 5 days with 2 days interval for 3 cycles. Format: organism-based. The conditions noted are these: in vivo. The essentials: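 Y-strain-infected male Swiss Webster mice were dosed orally for 15 days (three rounds of 5 days, 2 drug-free days between) starting at 5 dpi. Regimens were 25 mg/kg b.i.d. or benznidazole 100 mg/kg s.i.d. Weight loss was recorded as a sign of toxicity, with mortality checked daily up to 53 dpi. There were six mice per group.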

A short description of series [17]: Drug metabolism in rat liver microsomes assessed as CYP450-mediated metabolism by measuring parent compound remaining at 5 uM measured immediately in presence of NADPH by UPLC-MS analysis. Format: ADME. The conditions noted are these: read-out: Stability. The essentials: as §1
Series [18] in a line: Drug metabolism in dog liver microsomes assessed as CYP450-mediated metabolism by measuring parent compound remaining at 5 uM incubated for 60 mins in presence of NADPH by UPLC-MS analysis. Format: ADME, Canis lupus familiaris. The conditions noted are these: read-out: Stability. The procedure, abridged: as §1
Series [19] concerns Trypanosoma cruzi. Briefly: Antitrypanosomal activity against bloodstream form of Trypanosoma cruzi Y trypomastigotes measured after 24 hrs by Neubauer chamber-based light microscopic analysis. Format: functional, organism-based.
Series [20] is described as follows: Drug metabolism in mouse liver microsomes assessed as CYP450-mediated metabolism by measuring parent compound remaining at 5 uM incubated for 30 mins in presence of NADPH by UPLC-MS analysis. Format: ADME. The conditions noted are these: read-out: Stability. The essentials: as §1
Series [21] has as its system Trypanosoma cruzi. The experiment in a line: In vivo antitrypanosomal activity against Trypanosoma cruzi Y trypomastigotes infected in Swiss mouse assessed as mouse survival at 25 mg/kg, po administered twice daily for 5 days with 2 days interval for 3 cycles and measured […]. Format: functional, organism-based. The procedure, abridged:
as §3

In the case of `Nc1ccnc2c1c(I)cn2[C@@H]1O[C@H](CO)[C@@H](O)[C@H]1O`, the negative-log EC50 (pEC50) in series [1] is < 3.70; in series [3] it was < 5.30; in [19] it was < 4.15. Moreover, the remaining at 0.5 h, 5 µM in series [2] worked out at 94%; in series [4], 96%; in series [20], 95%. Further, the remaining at 0 min, 5 µM in [5], in series [12], in series [15] and in series [17] was 100% in each case. Moreover, the figures for the remaining at 0.25 h, 5 µM in [6], in series [11] and in [13] were 99%, 88% and 94%, respectively. Also, the outcome in series [7], in series [14] and in series [21] was inactive. Further, the Activity result in [8] and in [16] was “Non-Toxic” each time. In addition, the outcome in series [9] was Active. Besides, the remaining at 1 h, 5 µM in series [10] was 85%; in [18], 92%.

Values taken from ChEMBL document CHEMBL4414577, “Discovery of Pyrrolo[2,3-b]pyridine (1,7-Dideazapurine) Nucleoside Analogues as Anti-Trypanosoma cruzi Agents” (J Med Chem, 2019).
